Source: ChEMBL document CHEMBL2176963, “Design, synthesis, and biological evaluation of 3-(1H-1,2,3-triazol-1-yl)benzamide derivatives as Potent Pan Bcr-Abl inhibitors including the threonine(315)→isoleucine(315) mutant” (J Med Chem, 2012)
Blank lines part the entries; values can stand above or below the compound they belong to. The source made the active and inactive calls. No cut-off for these calls is given here.

Assays:
[1] = Antiproliferative activity against mouse BA/F3 cells expressing Bcr-Abl M351T mutant after 72 hrs by CCK-8 assay; details: BaF3, 72 h
[2] = Antiproliferative activity against mouse BA/F3 cells expressing Bcr-Abl F486S mutant after 72 hrs by CCK-8 assay; details: BaF3, 72 h
[3] = Antiproliferative activity against mouse BA/F3 cells expressing Bcr-Abl G250E mutant after 72 hrs by CCK-8 assay; details: BaF3, 72 h
[4] = Antiproliferative activity against mouse BA/F3 cells expressing Bcr-Abl H396R mutant after 72 hrs by CCK-8 assay; details: BaF3, 72 h
[5] = Antiproliferative activity against mouse BA/F3 cells expressing Bcr-Abl E355G mutant after 72 hrs by CCK-8 assay; details: BaF3, 72 h
[6] = Antiproliferative activity against mouse BA/F3 cells expressing Bcr-Abl E255K mutant after 72 hrs by CCK-8 assay; details: BaF3, 72 h
[7] = Antiproliferative activity against mouse BA/F3 cells expressing Bcr-Abl Q252H mutant after 72 hrs by CCK-8 assay; details: BaF3, 72 h
[8] = Antiproliferative activity against mouse BA/F3 cells expressing Bcr-Abl M244V mutant after 72 hrs by CCK-8 assay; details: BaF3, 72 h
[9] = Antiproliferative activity against mouse BA/F3 cells expressing Bcr-Abl E255V mutant after 72 hrs by CCK-8 assay; details: BaF3, 72 h
[10] = Antiproliferative activity against mouse BA/F3 cells expressing Bcr-Abl H396P mutant after 72 hrs by CCK-8 assay; details: BaF3, 72 h
[11] = Antiproliferative activity against mouse BA/F3 cells expressing wild type Bcr-Abl after 72 hrs by CCK-8 assay; details: BaF3, 72 h
[12] = Antiproliferative activity against mouse BA/F3 cells expressing Bcr-Abl F359V mutant after 72 hrs by CCK-8 assay; details: BaF3, 72 h
[13] = Antiproliferative activity against mouse BA/F3 cells after 72 hrs by CCK-8 assay; details: BaF3, 72 h
[14] = Antiproliferative activity against mouse BA/F3 cells expressing Bcr-Abl Y253H mutant after 72 hrs by CCK-8 assay; details: BaF3, 72 h
[15] = Antiproliferative activity against mouse BA/F3 cells expressing Bcr-Abl Y253F mutant after 72 hrs by CCK-8 assay; details: BaF3, 72 h
cells = details: Mus musculus, BaF3, 72 h
BaF3 [16] = assay: Induction of apoptosis in mouse BA/F3 cells expressing Bcr-Abl T315I mutant using annexin-V-FITC and 7-AAD staining by flow cytometer; assay type: functional, cell-based
K562 [17] = assay: Effect on wild type Bcr-Abl protein level in human K562 cells by Western blot analysis; assay type: functional, cell-based
Outline: (§1)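 K562 or Ba/F3 Bcr-Abl T315I cells were treated with graded concentrations, lysed in 1× SDS sample buffer, sonicated and boiled. Lysates were run on 8−12% SDS-PAGE and transferred to PVDF. Membranes were blocked in TBS with 0.1% Tween-20 and 5% nonfat milk, then probed with primary antibody and HRP-conjugated secondary. Blots shown represent three independent experiments.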

[18] = Cell cycle arrest in mouse BA/F3 cells expressing Bcr-Abl T315I mutant assessed as accumulation at G0/G1 phase using propidium iodide staining by FACS analysis; assay type: functional, cell-based; details: BaF3
[19] = tested on: Tyrosine-protein kinase ABL1 (Mus musculus), P00520 [T315I]; assay: Inhibition of Bcr-Abl T315I mutant-mediated STAT5 phosphorylation in mouse BA/F3 cells by Western blot analysis; assay type: cell-based; details: BaF3; outline: as §1
K562 [20] = assay: Induction of apoptosis in human K562 cells expressing wild type Bcr-Abl using annexin-V-FITC and 7-AAD staining by flow cytometer; assay type: functional, cell-based
BaF3 [21] = assay: Effect on STAT5 protein level in mouse BA/F3 cells expressing Bcr-Abl T315I mutant by Western blot analysis; assay type: functional, cell-based; outline: as §1
K562 [22] = assay: Antiproliferative activity against imatinib-resistant human K562 cells expressing Bcr-Abl Q252H mutant after 72 hrs by CCK-8 assay; details: K562, 72 h
[23] = tested on: Tyrosine-protein kinase ABL1 (Mus musculus), P00520 [T315I]; assay: Inhibition of Bcr-Abl T315I mutant phosphorylation in mouse BA/F3 cells by Western blot analysis; assay type: cell-based; details: BaF3; outline: as §1
BaF3 [24] = assay: Effect on Bcr-Abl T315I mutant protein level in mouse BA/F3 cells by Western blot analysis; assay type: functional, cell-based; outline: as §1
K562 [25] = assay: Cell cycle arrest in human K562 cells expressing wild type Bcr-Abl assessed as accumulation at G0/G1 phase using propidium iodide staining by FACS analysis; assay type: functional, cell-based
K562 [26] = assay: Effect on STAT5 protein level in human K562 cells expressing wild type Bcr-Abl by Western blot analysis; assay type: functional, cell-based; outline: as §1
[27] = tested on: Tyrosine-protein kinase ABL1 (Mus musculus), P00520 [T315I]; assay: Inhibition of Bcr-Abl T315I mutant-mediated CrkL phosphorylation in mouse BA/F3 cells by Western blot analysis; assay type: cell-based; details: BaF3; outline: as §1
K562 [28] = assay: Antiproliferative activity against human K562 cells expressing wild type Bcr-Abl after 72 hrs by CCK-8 assay; details: K562, 72 h
K562 [29] = assay: Effect on CrkL protein level in human K562 cells expressing wild type Bcr-Abl by Western blot analysis; assay type: functional, cell-based; outline: as §1
BaF3 [30] = assay: Effect on CrkL protein level in mouse BA/F3 cells expressing Bcr-Abl T315I mutant by Western blot analysis; assay type: functional, cell-based; outline: as §1
[31] = Antiproliferative activity against human KU812 cells expressing wild type Bcr-Abl after 72 hrs by CCK-8 assay; details: KU812, 72 h

Chain of Tyrosine-protein kinase ABL1 (Mus musculus), P00520 [T315I] (P00520 whole entry T315I): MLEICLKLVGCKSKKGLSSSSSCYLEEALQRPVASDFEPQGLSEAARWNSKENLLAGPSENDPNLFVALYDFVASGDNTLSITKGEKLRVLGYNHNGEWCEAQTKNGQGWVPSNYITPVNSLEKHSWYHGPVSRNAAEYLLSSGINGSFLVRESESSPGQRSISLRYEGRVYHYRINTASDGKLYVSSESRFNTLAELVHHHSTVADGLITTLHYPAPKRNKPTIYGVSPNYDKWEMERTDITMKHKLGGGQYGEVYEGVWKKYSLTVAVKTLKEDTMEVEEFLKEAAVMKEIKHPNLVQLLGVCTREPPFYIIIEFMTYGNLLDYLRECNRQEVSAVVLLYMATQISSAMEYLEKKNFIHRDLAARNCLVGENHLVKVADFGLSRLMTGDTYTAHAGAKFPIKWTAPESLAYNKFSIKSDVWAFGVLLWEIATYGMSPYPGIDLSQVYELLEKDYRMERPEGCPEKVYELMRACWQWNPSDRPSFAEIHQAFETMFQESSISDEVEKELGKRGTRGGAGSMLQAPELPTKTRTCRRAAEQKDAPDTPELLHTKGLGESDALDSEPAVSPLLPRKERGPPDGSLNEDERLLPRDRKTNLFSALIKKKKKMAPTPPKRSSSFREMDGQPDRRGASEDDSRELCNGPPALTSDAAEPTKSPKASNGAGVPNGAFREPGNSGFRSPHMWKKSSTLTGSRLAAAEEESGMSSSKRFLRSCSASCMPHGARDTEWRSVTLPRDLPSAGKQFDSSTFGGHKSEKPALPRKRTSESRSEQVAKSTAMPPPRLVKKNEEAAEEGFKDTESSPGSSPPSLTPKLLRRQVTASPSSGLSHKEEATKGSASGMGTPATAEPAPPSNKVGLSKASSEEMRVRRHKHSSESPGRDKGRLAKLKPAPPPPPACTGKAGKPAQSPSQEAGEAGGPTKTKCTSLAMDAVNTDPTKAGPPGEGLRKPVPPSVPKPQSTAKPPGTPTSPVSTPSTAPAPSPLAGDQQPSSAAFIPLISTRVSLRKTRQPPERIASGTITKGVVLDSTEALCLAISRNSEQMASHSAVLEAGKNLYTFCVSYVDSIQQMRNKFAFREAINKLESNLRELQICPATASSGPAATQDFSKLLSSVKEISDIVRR

IC50 (cells): 1710 nM
SMILES: Cc1nc(Nc2ncc(C(=O)Nc3c(C)cccc3Cl)s2)cc(N2CCN(CCO)CC2)n1 [DASATINIB]
IC50 [1]: 0.83 nM | IC50 [2]: 1.71 nM | IC50 [3]: 0.51 nM | IC50 [4]: 1.72 nM | IC50 [5]: 0.58 nM | IC50 [6]: 5.72 nM | IC50 [7]: 6.55 nM | IC50 [8]: 0.12 nM | IC50 [9]: 1.91 nM | IC50 [10]: 0.31 nM | IC50 [11]: 4.5 nM | IC50 [12]: 1.94 nM | IC50 [13]: 6590 nM | IC50 [14]: 1.29 nM | IC50 [15]: 0.58 nM

inhibition [19]: Active | IC50 (K562 [22]): 5.46 nM | inhibition [23]: Dose-dependent effect | inhibition [27]: Active | IC50 (K562 [28]): 0.4 nM | IC50 (cells): 13.9 nM
SMILES: Cc1ccc(C(=O)Nc2ccc(CN3CCN(C)CC3)c(C(F)(F)F)c2)cc1-n1cc(-c2cnc3[nH]ncc3c2)nn1
IC50 [1]: 0.4 nM | IC50 [2]: 1.43 nM | Activity (BaF3 [16]): Active | IC50 [3]: 1.67 nM | Activity (K562 [17]): inactive | IC50 [4]: 3.73 nM | IC50 [5]: 0.37 nM | IC50 [6]: 3.1 nM | Activity [18]: Active | IC50 [7]: 5.49 nM | Activity (K562 [20]): Active | Activity (BaF3 [21]): inactive | IC50 [8]: 0.12 nM | IC50 [9]: 2.96 nM | IC50 [10]: 0.28 nM | Activity (BaF3 [24]): inactive | Activity (K562 [25]): Active | IC50 [11]: 2.44 nM | IC50 [12]: 1.44 nM | Activity (K562 [26]): inactive | IC50 [13]: 416 nM | IC50 [14]: 1.61 nM | IC50 [15]: 0.35 nM | Activity (K562 [29]): inactive | Activity (BaF3 [30]): inactive | IC50 [31]: 0.11 nM

IC50 (cells): 3000 nM
SMILES: Cc1ccc(NC(=O)c2ccc(CN3CCN(C)CC3)cc2)cc1Nc1nccc(-c2cccnc2)n1 [IMATINIB]
IC50 [1]: 424 nM | IC50 [2]: 2550 nM | IC50 [3]: 1860 nM | IC50 [4]: 2380 nM | IC50 [5]: 362 nM | IC50 [6]: 2950 nM | IC50 [7]: 3760 nM | IC50 [8]: 129 nM | IC50 [9]: 8620 nM | IC50 [10]: 110 nM | IC50 [11]: 1830 nM | IC50 [12]: 960 nM | IC50 [13]: 18500 nM | IC50 [14]: 17100 nM | IC50 [15]: 1440 nM

IC50 (cells): 775 nM
SMILES: Cc1cn(-c2cc(NC(=O)c3ccc(C)c(Nc4nccc(-c5cccnc5)n4)c3)cc(C(F)(F)F)c2)cn1 [NILOTINIB]
IC50 [1]: 10.3 nM | IC50 [2]: 21 nM | IC50 [3]: 38.6 nM | IC50 [4]: 87.2 nM | IC50 [5]: 8.38 nM | IC50 [6]: 292 nM | IC50 [7]: 150 nM | IC50 [8]: 1.54 nM | IC50 [9]: 473 nM | IC50 [10]: 6.34 nM | IC50 [11]: 65.2 nM | IC50 [12]: 159 nM | IC50 [13]: 40800 nM | IC50 [14]: 314 nM | IC50 [15]: 60.7 nM

inhibition [19]: Active | IC50 (K562 [22]): 3.91 nM | inhibition [23]: Dose-dependent effect | inhibition [27]: Active | IC50 (K562 [28]): 0.43 nM | IC50 (cells): 11.9 nM
SMILES: CN1CCN(Cc2ccc(NC(=O)c3ccc(Cl)c(-n4cc(-c5cnc6[nH]ncc6c5)nn4)c3)cc2C(F)(F)F)CC1
IC50 [1]: 0.45 nM | IC50 [2]: 4.17 nM | Activity (BaF3 [16]): Active | IC50 [3]: 1.97 nM | Activity (K562 [17]): inactive | IC50 [4]: 5.4 nM | IC50 [5]: 0.3 nM | IC50 [6]: 2.75 nM | Activity [18]: Active | IC50 [7]: 7.55 nM | Activity (K562 [20]): Active | Activity (BaF3 [21]): inactive | IC50 [8]: 0.61 nM | IC50 [9]: 3.41 nM | IC50 [10]: 0.3 nM | Activity (BaF3 [24]): inactive | Activity (K562 [25]): Active | IC50 [11]: 2.49 nM | IC50 [12]: 2.31 nM | Activity (K562 [26]): inactive | IC50 [13]: 372 nM | IC50 [14]: 2.97 nM | IC50 [15]: 0.52 nM | Activity (K562 [29]): inactive | Activity (BaF3 [30]): inactive | IC50 [31]: 0.08 nM
